These results are taken from ChEMBL document CHEMBL1795275, “Substituted benzoxazinones as potent positive allosteric AMPA receptor modulators: part II” (Bioorg Med Chem Lett, 2011).

The species entered for assay [1] is Rattus norvegicus. The assay is described as follows: Positive allosteric modulation of AMPA receptor in rat embryonic hippocampal neurons assessed as concentration required to double glutamate-induced steady-state current by patch clamp electrophysiology assay. To be noted: Hippocampus. (In general: Patch clamp records ionic current or voltage across a cell membrane.)

For assay [2], the species on record is Rattus norvegicus. The assay is described as follows: Positive allosteric modulation of AMPA receptor in rat hippocampal slices assessed as increase of fEPSP-induced current amplitude at 3 uM. Type of assay: tissue-based. The conditions noted are these: Hippocampus. The procedure, abridged:
(§1)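 Field recordings in in vitro hippocampal slices. Result is the percent rise in fEPSP amplitude, measured at the stated compound concentration.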

Assay [3] is described as follows: Displacement of [3H]-AMPAKINE from AMPA receptor in rat forebrain cell membranes. The arrangement: species or system Membrane. (In general: Displacement assays read how much labelled ligand stays bound in the presence of the test substance.)
The species entered for assay [4] is Rattus norvegicus. The assay is described as follows: Positive allosteric modulation of AMPA receptor in rat hippocampal slices assessed as increase of fEPSP-induced current amplitude at 10 uM. In kind it is tissue-based. The conditions noted are these: Hippocampus. The method in brief: as §1
The species entered for assay [5] is Rattus norvegicus. The assay is described as follows: Positive allosteric modulation of AMPA receptor in rat hippocampal slices assessed as increase of fEPSP-induced current amplitude at 30 uM. In kind it is tissue-based. The conditions noted are these: Hippocampus. The procedure, abridged: as §1
Assay [6] is filed under the species Rattus norvegicus. In words: Positive allosteric modulation of AMPA receptor in rat hippocampal slices assessed as increase of fEPSP-induced current amplitude at 1 uM. In kind it is tissue-based. The conditions noted are these: Hippocampus. The procedure, abridged: as §1

Active and inactive are the calls of the source. No cut-off for these calls is given here.

The Ki is the dissociation constant of the complex between target and ligand, obtained from inhibition or displacement. In the case of `O=C1c2cc3c(cc2OCN1CCn1nccn1)C(=O)N1CCCC1O3` (stereo unspecified), the CD in the assay filed under Rattus norvegicus [1] is 0.8 µM. Moreover, the Activity in the assay listed under Rattus norvegicus [2] is 7%. The Ki in assay [3] was 62 µM.

Regarding `O=C1c2cc3c(cc2OCN1CCn1cncn1)C(=O)N1CCCC1O3` (stereo unspecified), the CD in the assay listed under Rattus norvegicus [1] is 0.063 µM. The Activity in the assay listed under Rattus norvegicus [2] was 31%. For the same molecule, the Ki in assay [3] came out at 2.1 µM.

Consider `N#CCCCN1COc2cc3c(cc2C1=O)OC1CCCN1C3=O` (stereo unspecified), for which the CD in the assay filed under Rattus norvegicus [1] is 0.05 µM. In addition, the Activity in the assay filed under Rattus norvegicus [2] is 11%. The affinity in assay [3], expressed as Ki, was 6.8 µM.

For the molecule `C[S+]([O-])CCN1COc2cc3c(cc2C1=O)OC1CCCN1C3=O` (stereo unspecified), the CD in the assay filed under Rattus norvegicus [1] came to 0.11 µM. For the same molecule, the Activity in the assay listed under Rattus norvegicus [2] amounted to 14%. Also, the inhibition constant (Ki) in assay [3] is 13 µM.

Take `O=C1c2cc3c(cc2OCN1CCn1ccnc1)C(=O)N1CCCC1O3` (stereo unspecified): the CD in the assay filed under Rattus norvegicus [1] was determined as 0.05 µM. For the same molecule, the Activity in the assay filed under Rattus norvegicus [4] amounted to 38%. The affinity in assay [3] corresponds to a Ki of 6.6 µM.

For the molecule `NC(=O)CCN1COc2cc3c(cc2C1=O)OC1CCCN1C3=O` (stereo unspecified), the CD in the assay filed under Rattus norvegicus [1] was found to be 1.1 µM. Moreover, in the assay filed under Rattus norvegicus [5], the Activity stood at 6%. Also, the Ki in assay [3] amounted to 51 µM.

For `O=C1c2cc3c(cc2OCN1c1ccccc1)C(=O)N1CCCC1O3` (stereo unspecified), the CD result in the assay filed under Rattus norvegicus [1] was “inactive”.

As to `O=C1c2cc3c(cc2OCN1CCc1cccc(OC(F)(F)F)c1)C(=O)N1CCCC1O3` (stereo unspecified), the CD in the assay listed under Rattus norvegicus [1] is 3 µM. In assay [3], this molecule registered an inhibition constant (Ki) of 13 µM.

As for `O=C1c2cc3c(cc2OCN1CCc1ccccc1)C(=O)N1CCCC1O3` (stereo unspecified), the CD in the assay listed under Rattus norvegicus [1] was found to be 0.25 µM. For the same molecule, the Activity stood at 3% in the assay filed under Rattus norvegicus [2] and 19% in the assay listed under Rattus norvegicus [5]. In assay [3], this molecule had a Ki of 7.9 µM.

As for `CS(=O)(=O)CCN1COc2cc3c(cc2C1=O)OC1CCCN1C3=O` (stereo unspecified), the CD in the assay listed under Rattus norvegicus [1] was found to be 0.32 µM. Besides, the Activity in the assay filed under Rattus norvegicus [2] turned out to be 6%. The same molecule showed a Ki in assay [3] of 20 µM.

In the case of `NC(=O)c1cccc(CCN2COc3cc4c(cc3C2=O)OC2CCCN2C4=O)c1` (stereo unspecified), the CD in the assay listed under Rattus norvegicus [1] stood at 5 µM. In addition, the inhibition constant (Ki) in assay [3] is 620 µM.

For the molecule `COc1cccc(CCN2COc3cc4c(cc3C2=O)OC2CCCN2C4=O)c1` (stereo unspecified), the CD in the assay filed under Rattus norvegicus [1] is 14 µM. In assay [3], this molecule registered a Ki of 69 µM.

As for `Cc1nccn1CCN1COc2cc3c(cc2C1=O)OC1CCCN1C3=O` (stereo unspecified), the CD in the assay filed under Rattus norvegicus [1] was 1.8 µM. In assay [3], this molecule displayed a Ki of 227 µM.

Consider `CCN1COc2cc3c(cc2C1=O)OC1CCCN1C3=O` (stereo unspecified), for which the CD in the assay filed under Rattus norvegicus [1] amounted to 0.2 µM. The Activity in the assay listed under Rattus norvegicus [4] stood at 17%. The inhibitory constant (Ki) in assay [3] is 20 µM.

Regarding `O=C1c2cc3c(cc2OCN1CCn1cnc([N+](=O)[O-])n1)C(=O)N1CCCC1O3` (stereo unspecified), in the assay listed under Rattus norvegicus [1], the CD was determined as 0.01 µM. Besides, the Activity in the assay listed under Rattus norvegicus [2] amounted to 14%. This molecule also showed a Ki in assay [3] of 4.2 µM.

Consider `N#CCCCCN1COc2cc3c(cc2C1=O)OC1CCCN1C3=O` (stereo unspecified), for which the CD in the assay filed under Rattus norvegicus [1] amounted to 0.11 µM. In the assay listed under Rattus norvegicus [4], the Activity was 22%. Besides, the inhibition constant (Ki) in assay [3] was 4.5 µM.

For `O=C1c2cc3c(cc2OCN1CCn1cc(Cl)cn1)C(=O)N1CCCC1O3` (stereo unspecified), the CD in the assay filed under Rattus norvegicus [1] is 0.0037 µM. Moreover, in the assay listed under Rattus norvegicus [6], the Activity was determined as 23%. Moreover, the inhibition constant Ki in assay [3] came out at 0.33 µM.

In the case of `O=C1c2cc3c(cc2OCN1CCc1ccncc1)C(=O)N1CCCC1O3` (stereo unspecified), the CD in the assay listed under Rattus norvegicus [1] was determined as 0.24 µM. In addition, the Activity in the assay filed under Rattus norvegicus [4] turned out to be 15%; in the assay filed under Rattus norvegicus [2], 3%. The same molecule gave an inhibition constant (Ki) in assay [3] of 43 µM.

On to `C[C@H]1CN2C(=O)c3cc4c(cc3O[C@@H]2O1)OCO4`, for which the CD in the assay filed under Rattus norvegicus [1] is 2 µM.

For `CS(=O)(=O)NCCN1COc2cc3c(cc2C1=O)OC1CCCN1C3=O` (stereo unspecified), in the assay listed under Rattus norvegicus [1], the CD worked out at 0.33 µM. Also, the Activity in the assay listed under Rattus norvegicus [2] came to 10%. In assay [3], this molecule registered a Ki of 8.4 µM.

`N#Cc1cccc(CCN2COc3cc4c(cc3C2=O)OC2CCCN2C4=O)c1` (stereo unspecified): in the assay listed under Rattus norvegicus [1], the CD stood at 0.027 µM. Besides, the Activity in the assay filed under Rattus norvegicus [2] was 16%. In assay [3], this molecule showed a Ki of 3 µM.

`N#Cc1ccn(CCN2COc3cc4c(cc3C2=O)OC2CCCN2C4=O)n1` (stereo unspecified): the CD in the assay listed under Rattus norvegicus [1] was determined as 0.1 µM. Moreover, in the assay filed under Rattus norvegicus [2], the Activity came out at 10%. Affinity in assay [3] was put at a Ki of 18 µM.

Regarding `CSCCN1COc2cc3c(cc2C1=O)OC1CCCN1C3=O` (stereo unspecified), in the assay filed under Rattus norvegicus [1], the CD is 0.29 µM. In the assay filed under Rattus norvegicus [2], the Activity was 12%. This molecule yielded a Ki in assay [3] of 17 µM.

With `O=C1c2cc3c(cc2OCN1CCc1ccccn1)C(=O)N1CCCC1O3` (stereo unspecified), in the assay filed under Rattus norvegicus [1], the CD stood at 0.6 µM. In the assay listed under Rattus norvegicus [5], the Activity stood at 15%. Further, in assay [3], the affinity corresponds to a Ki of 130 µM.

For the molecule `N#Cc1cnn(CCN2COc3cc4c(cc3C2=O)OC2CCCN2C4=O)c1` (stereo unspecified), the CD in the assay listed under Rattus norvegicus [1] stood at 0.04 µM. For the same molecule, the Activity in the assay filed under Rattus norvegicus [2] came out at 29%. The same molecule showed a Ki in assay [3] of 1 µM.

Regarding `N#CCCN1COc2cc3c(cc2C1=O)OC1CCCN1C3=O` (stereo unspecified), in the assay filed under Rattus norvegicus [1], the CD was found to be 0.6 µM. In addition, in the assay filed under Rattus norvegicus [4], the Activity stood at 19%. Besides, affinity in assay [3] was put at a Ki of 11 µM.

Regarding `O=C1c2cc3c(cc2OC2CCCN12)OCCO3` (stereo unspecified), the CD in the assay filed under Rattus norvegicus [1] is 2.3 µM.

Turning to `O=C1c2cc3c(cc2OCN1CCCc1ccccc1)C(=O)N1CCCC1O3` (stereo unspecified), the CD in the assay filed under Rattus norvegicus [1] came out at 3.6 µM.

On to `O=C1c2cc3c(cc2OCN1CCc1cccc(Br)c1)C(=O)N1CCCC1O3` (stereo unspecified), for which the CD in the assay listed under Rattus norvegicus [1] worked out at 1.6 µM. In assay [3], this molecule yielded a Ki of 150 µM.
